Test results published in PMC11774189 (RSC Advances, 2025).
Where two headings read alike, the source gives them in different places.

Key:
A549 cells [1] = experiment: Annexin-V FITC and PI flow cytometry assay for apoptosis; assay type: cell-based, human; settings: 48 hours
How it was run: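 A549 cells seeded at 5×10^5 per 25 cm² flask, treated 48 h with test compound (0.45, 0.9, 1.8 μM), DMSO 1% vehicle or camptothecin 2 μM. Harvested, washed in cold PBS, resuspended in binding buffer, stained with annexin V plus PI (1 mg mL⁻¹ stock), 15 min at 37 °C, diluted in binding buffer, analysed by flow cytometry. Quadrants: live, early apoptotic, late apoptotic, necrotic.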

[2] = test system: KB (epidermoid carcinoma) cell line; experiment: MTT cytotoxicity assay, KB cells; assay type: cell-based, human; settings: read-out: IC50, KB
[3] = test system: A549 (non-small lung cancer) cell line; experiment: MTT cytotoxicity assay, A549 cells; assay type: cell-based, human; settings: read-out: IC50, A549
[4] = test system: HepG2 (hepatoma carcinoma) cell line; experiment: MTT cytotoxicity assay, HepG2 cells; assay type: cell-based, human; settings: read-out: IC50, HepG2
[5] = test system: MCF7 (breast cancer) cell line; experiment: MTT cytotoxicity assay, MCF7 cells; assay type: cell-based, human; settings: read-out: IC50, MCF7
[6] = test system: Hek-293 human embryonic kidney cells; experiment: MTT cytotoxicity assay, Hek-293 cells; assay type: cell-based; settings: for IC50: read-out: IC50, Hek-293; for fold lower cytotoxicity against Hek-293 cells than to A549: Hek-293 vs A549
A549 cells [7] = experiment: Cell cycle analysis by PI flow cytometry; assay type: cell-based, human; settings: 24 hours
How it was run: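 A549 cells seeded at 3×10^5 per 25 cm² flask; exposed 24 h to test compound (0.45, 0.9, 1.8 μM) or DMSO 0.5%. Cells washed twice in PBS, fixed in ice-cold 70% ethanol at –20 °C for 2 h, pelleted, treated with RNase A (2.5 mg mL⁻¹) 15 min at 37 °C, stained 30 min with PI (1 mg mL⁻¹ stock), then flow cytometry for phase distribution.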

Compound: CC[C@@]1(O)C(=O)OCc2c1cc1n(c2=O)Cc2cc3ccccc3nc2-1 [Camptothecin, reference compound]
- % early apoptosis cells (Q2-4) (A549 cells [1]; A549, 2 μM): 30.71%
- % late apoptosis cells (Q2-2) (A549 cells [1]; A549, 2 μM): 11.05%
- % necrotic cells (Q2-1) (A549 cells [1]; A549, 2 μM): 1.99%
- % total apoptosis cells (A549 cells [1]; A549, 2 μM): 41.76%

Compound: Cc1ccc2c(c1)C1(C(=O)N2)C2=C(COC2=O)NC2=C1C(=O)c1ccccc1C2=O (stereo not drawn) [Compound 7c, 5′-Methyl-3H-spiro[benzo[g]furo[3,4-b]quinoline-11,3′-indoline]-1,2′,5,10(4H)-tetraone]
- IC50 ([2]; Homo sapiens, KB, 72 h): 3.46 ± 0.33 µM
- IC50 ([3]; Homo sapiens, A549, 72 h): 1.91 ± 0.2 µM
- IC50 ([4]; Homo sapiens, HepG2, 72 h): 4.02 ± 0.45 µM
- IC50 ([5]; Homo sapiens, MCF7, 72 h): 4.17 ± 0.48 µM
- IC50 ([6]; Homo sapiens, HEK293, 72 h): 3.89 ± 0.4 µM

Compound: Cc1c2ccncc2c(C)c2c1[nH]c1ccccc12 [Ellipticine, reference compound]
- IC50 ([3]; Homo sapiens, A549, 72 h): 1.34 ± 0.08 µM
- IC50 ([4]; Homo sapiens, HepG2, 72 h): 2.07 ± 0.12 µM
- IC50 ([5]; Homo sapiens, MCF7, 72 h): 2.07 ± 0.16 µM
- IC50 ([6]; Homo sapiens, HEK293, 72 h): 5.64 ± 0.32 µM

Compound: O=C1OCC2=C1C1(C(=O)N(Cc3ccc(C(F)(F)F)cc3)c3ccccc31)C1=C(N2)C(=O)c2ccccc2C1=O (stereo not drawn) [Compound 7i, 1′-(4-(Trifluoromethyl)benzyl)-3H-spiro[benzo[g]furo[3,4-b]quinoline-11,3′-indoline]-1,2′,5,10(4H)-tetraone]
- IC50 ([2]; Homo sapiens, KB, 72 h): 4.65 ± 0.44 µM
- IC50 ([3]; Homo sapiens, A549, 72 h): 7.37 ± 0.83 µM
- IC50 ([4]; Homo sapiens, HepG2, 72 h): 4.5 ± 0.48 µM
- IC50 ([5]; Homo sapiens, MCF7, 72 h): 3.72 ± 0.35 µM
- IC50 ([6]; Homo sapiens, HEK293, 72 h): 4.04 ± 0.42 µM

Compound: O=C1OCC2=C1C1(C(=O)N(Cc3ccc(Br)cc3F)c3ccccc31)C1=C(N2)C(=O)c2ccccc2C1=O (stereo not drawn) [Compound 7k, 1′-(4-Bromo-2-fluorobenzyl)-3H-spiro[benzo[g]furo[3,4-b]quinoline-11,3′-indoline]-1,2′,5,10(4H)-tetraone]
- IC50 ([2]; Homo sapiens, KB, 72 h): 27.3 ± 2.15 µM
- IC50 ([3]; Homo sapiens, A549, 72 h): 14 ± 1.59 µM
- IC50 ([4]; Homo sapiens, HepG2, 72 h): 20.9 ± 2.36 µM
- IC50 ([5]; Homo sapiens, MCF7, 72 h): 15.1 ± 1.59 µM
- IC50 ([6]; Homo sapiens, HEK293, 72 h): > 28 µM

Compound: O=C1OCC2=C1C1(C(=O)N(Cc3ccc(Cl)cc3)c3ccccc31)C1=C(N2)C(=O)c2ccccc2C1=O (stereo not drawn) [Compound 7j, 1′-(4-Chlorobenzyl)-3H-spiro[benzo[g]furo[3,4-b]quinoline-11,3′-indoline]-1,2′,5,10(4H)-tetraone]
- IC50 ([2]; Homo sapiens, KB, 72 h): 5.6 ± 0.49 µM
- IC50 ([3]; Homo sapiens, A549, 72 h): 6.54 ± 0.69 µM
- IC50 ([4]; Homo sapiens, HepG2, 72 h): 5.78 ± 0.61 µM
- IC50 ([5]; Homo sapiens, MCF7, 72 h): 4.09 ± 0.41 µM
- IC50 ([6]; Homo sapiens, HEK293, 72 h): 10.3 ± 1.06 µM

Compound: O=C1OCC2=C1C1(C(=O)N(Cc3ccccc3)c3ccccc31)C1=C(N2)C(=O)c2ccccc2C1=O (stereo not drawn) [Compound 7h, 1′-Benzyl-3H-spiro[benzo[g]furo[3,4-b]quinoline-11,3′-indoline]-1,2′,5,10(4H)-tetraone]
- IC50 ([2]; Homo sapiens, KB, 72 h): 3.96 ± 0.34 µM
- IC50 ([3]; Homo sapiens, A549, 72 h): 1.71 ± 0.19 µM
- IC50 ([4]; Homo sapiens, HepG2, 72 h): 4.24 ± 0.38 µM
- IC50 ([5]; Homo sapiens, MCF7, 72 h): 3.73 ± 0.38 µM
- IC50 ([6]; Homo sapiens, HEK293, 72 h): 2.72 ± 0.19 µM

Compound: O=C1OCC2=C1C1(C(=O)N(Cc3ccc(C(F)(F)F)cc3)c3cc(Br)c(Br)cc31)C1=C(N2)C(=O)c2ccccc2C1=O (stereo not drawn) [Compound 7n, 5′,6′-Dibromo-1′-(4-(trifluoromethyl)benzyl)-3H-spiro[benzo[g]furo[3,4-b]quinoline-11,3′-indoline]-1,2′,5,10(4H)-tetraone]
- IC50 ([2]; Homo sapiens, KB, 72 h): 4.36 ± 0.4 µM
- IC50 ([3]; Homo sapiens, A549, 72 h): 1.03 ± 0.13 µM
- IC50 ([4]; Homo sapiens, HepG2, 72 h): 6.74 ± 0.73 µM
- IC50 ([5]; Homo sapiens, MCF7, 72 h): 2.11 ± 0.24 µM
- fold lower cytotoxicity against Hek-293 cells than to A549 [6]: ~22 fold
- fold lower cytotoxicity against Hek-293 cells than to MCF7 ([6]; Hek-293 vs MCF7): about 11 fold
- IC50 ([6]; Homo sapiens, HEK293, 72 h): 22.9 ± 2.2 µM

Compound: O=C1OCC2=C1C1(C(=O)Nc3ccc(Br)cc31)C1=C(N2)C(=O)c2ccccc2C1=O (stereo not drawn) [Compound 7d, 5′-Bromo-3H-spiro[benzo[g]furo[3,4-b]quinoline-11,3′-indoline]-1,2′,5,10(4H)-tetraone]
- IC50 ([2]; Homo sapiens, KB, 72 h): 4.75 ± 0.41 µM
- IC50 ([3]; Homo sapiens, A549, 72 h): 1.62 ± 0.17 µM
- IC50 ([4]; Homo sapiens, HepG2, 72 h): 4.34 ± 0.41 µM
- IC50 ([5]; Homo sapiens, MCF7, 72 h): 2.07 ± 0.26 µM
- IC50 ([6]; Homo sapiens, HEK293, 72 h): 3.52 ± 0.37 µM

Compound: O=C1OCC2=C1C1(C(=O)Nc3ccccc31)C1=C(N2)C(=O)c2ccccc2C1=O (stereo not drawn) [Compound 7a, 3H-Spiro[benzo[g]furo[3,4-b]quinoline-11,3′-indoline]-1,2′,5,10(4H)-tetraone]
- IC50 ([2]; Homo sapiens, KB, 72 h): 5.33 ± 0.62 µM
- IC50 ([3]; Homo sapiens, A549, 72 h): 1.98 ± 0.16 µM
- IC50 ([4]; Homo sapiens, HepG2, 72 h): 5.33 ± 0.62 µM
- IC50 ([5]; Homo sapiens, MCF7, 72 h): 1.95 ± 0.21 µM
- IC50 ([6]; Homo sapiens, HEK293, 72 h): 4.89 ± 0.44 µM

Compound: Cc1ccc2c(c1)N(Cc1ccc(Br)cc1F)C(=O)C21C2=C(COC2=O)NC2=C1C(=O)c1ccccc1C2=O (stereo not drawn) [Compound 7m, 1′-(4-Bromo-2-fluorobenzyl)-6′-methyl-3H-spiro[benzo[g]furo[3,4-b]quinoline-11,3′-indoline]-1,2′,5,10(4H)-tetraone]
- IC50 ([2]; Homo sapiens, KB, 72 h): 51.7 ± 1.78 µM
- IC50 ([3]; Homo sapiens, A549, 72 h): 13.3 ± 0.7 µM
- IC50 ([4]; Homo sapiens, HepG2, 72 h): 47.5 ± 2.15 µM
- IC50 ([5]; Homo sapiens, MCF7, 72 h): 19.9 ± 0.89 µM
- IC50 ([6]; Homo sapiens, HEK293, 72 h): > 65 µM

Compound: O=C1OCC2=C1C1(C(=O)Nc3c(Br)cc(Br)cc31)C1=C(N2)C(=O)c2ccccc2C1=O (stereo not drawn) [Compound 7f, 5′,7′-Dibromo-3H-spiro[benzo[g]furo[3,4-b]quinoline-11,3′-indoline]-1,2′,5,10(4H)-tetraone]
- IC50 ([2]; Homo sapiens, KB, 72 h): 1.99 ± 0.22 µM
- IC50 ([3]; Homo sapiens, A549, 72 h): 0.9 ± 0.09 µM
- IC50 ([4]; Homo sapiens, HepG2, 72 h): 3.28 ± 0.39 µM
- IC50 ([5]; Homo sapiens, MCF7, 72 h): 1.84 ± 0.17 µM
- fold lower cytotoxicity against Hek-293 cells than to A549 [6]: about 7 fold
- IC50 ([6]; Homo sapiens, HEK293, 72 h): 6.7 ± 0.57 µM
- % G0/G1 (A549 cells [7]; A549, 0.45 μM): 36.01%
- % G2/M (A549 cells [7]; A549, 0.45 μM): 13.49%
- % S (A549 cells [7]; A549, 0.45 μM): 47.96%
- % G0/G1 (A549 cells [7]; A549, 0.9 μM): 26.63%
- % G2/M (A549 cells [7]; A549, 0.9 μM): 4.17%
- % S (A549 cells [7]; A549, 0.9 μM): 67.93%
- % G0/G1 (A549 cells [7]; A549, 1.8 μM): 20.81%
- % G2/M (A549 cells [7]; A549, 1.8 μM): 13.61%
- % S (A549 cells [7]; A549, 1.8 μM): 63.88%
- % early apoptosis cells (Q2-4) (A549 cells [1]; A549, 0.45 μM): 1.76%
- % late apoptosis cells (Q2-2) (A549 cells [1]; A549, 0.45 μM): 1.26%
- % necrotic cells (Q2-1) (A549 cells [1]; A549, 0.45 μM): 0.64%
- % total apoptosis cells (A549 cells [1]; A549, 0.45 μM): 3.02%
- % early apoptosis cells (Q2-4) (A549 cells [1]; A549, 0.9 μM): 3.13%
- % late apoptosis cells (Q2-2) (A549 cells [1]; A549, 0.9 μM): 1.83%
- % necrotic cells (Q2-1) (A549 cells [1]; A549, 0.9 μM): 0.94%
- % early apoptosis cells (Q2-4) (A549 cells [1]; A549, 1.8 μM): 12.68%
- % late apoptosis cells (Q2-2) (A549 cells [1]; A549, 1.8 μM): 6.72%
- % necrotic cells (Q2-1) (A549 cells [1]; A549, 1.8 μM): 2.53%
- % total apoptosis cells (A549 cells [1]; A549, 1.8 μM): 19.4%

Compound: O=C1OCC2=C1C1(C(=O)N(Cc3ccc(C(F)(F)F)cc3)c3ccc(Cl)cc31)C1=C(N2)C(=O)c2ccccc2C1=O (stereo not drawn) [Compound 7l, 5′-Chloro-1′-(4-(trifluoromethyl)benzyl)-3H-spiro[benzo[g]furo[3,4-b]quinoline-11,3′-indoline]-1,2′,5,10(4H)-tetraone]
- IC50 ([2]; Homo sapiens, KB, 72 h): 17.8 ± 1.68 µM
- IC50 ([3]; Homo sapiens, A549, 72 h): 5.93 ± 0.64 µM
- IC50 ([4]; Homo sapiens, HepG2, 72 h): 15.1 ± 1.7 µM
- IC50 ([5]; Homo sapiens, MCF7, 72 h): 13.4 ± 1.23 µM
- IC50 ([6]; Homo sapiens, HEK293, 72 h): > 27.7 µM

Compound: 4′,6′-Dimethyl-3H-spiro[benzo[g]furo[3,4-b]quinoline-11,3′-indoline]-1,2′,5,10(4H)-tetraone [Compound 7g]
- IC50 ([2]; MTT, 3 days incubation): 4.85 ± 0.41 µM
- IC50 ([3]; MTT, 3 days incubation): 1.67 ± 0.17 µM
- IC50 ([4]; MTT, 3 days incubation): 6.74 ± 0.68 µM
- IC50 ([5]; MTT, 3 days incubation): 2.62 ± 0.22 µM
- IC50 ([6]; MTT, 3 days incubation): 7.27 ± 0.78 µM

Compound: O=C1OCC2=C1C1(C(=O)Nc3ccc(Cl)cc31)C1=C(N2)C(=O)c2ccccc2C1=O (stereo not drawn) [Compound 7b, 5′-Chloro-3H-spiro[benzo[g]furo[3,4-b]quinoline-11,3′-indoline]-1,2′,5,10(4H)-tetraone]
- IC50 ([2]; Homo sapiens, KB, 72 h): 3.15 ± 0.21 µM
- IC50 ([3]; Homo sapiens, A549, 72 h): 1.41 ± 0.12 µM
- IC50 ([4]; Homo sapiens, HepG2, 72 h): 2.32 ± 0.31 µM
- IC50 ([5]; Homo sapiens, MCF7, 72 h): 4.2 ± 0.5 µM
- IC50 ([6]; Homo sapiens, HEK293, 72 h): 3.32 ± 0.33 µM
